T cruzi inh – inhibitors of intracellular T. cruzi growth, primary screen, luminescence, NIH3T3 host cells; T. cruzi beta-gal in NIH3T3, 90 h; inhibition, % (test concentration not listed); hit rate 1.4% among 300,000; AID 1885, 2009;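 active means mean inhibition across valid replicates above about 55%, limit read from the data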;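 further: signal also drops with host cell toxicity which is not excluded here; 0% = plate median of DMSO wells and 100% = zero luminescence signal; higher percent means less beta-gal luminescence so fewer parasites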
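System: Mouse NIH/3T3 fibroblasts infected with β-gal-expressing T. cruzi Tulahuen C4 | Quantity: NIH/3T3 cells, 5,000 per well | Reagent: 5000 reporter trypomastigotes per well | Dosing: Compound pinned at 50 nL/well, DMSO | Schedule: 3 h host attachment, then at least 90 h co-culture | Detection: GalScreen luminescence, 60 min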
HSF-1 act – HSF-1 activators, primary screen, NIH3T3-HGL cells, MG132 stress, luminescence, single point | NIH3T3-HGL HSF-1 luciferase reporter, 8 h; 100% = twice DMSO control signal | activation, % at 9 µM | hit rate 1.7% among 300,000 | AID 504408, 2011;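 active means mean replicate activation of at least 50% with a set share of replicates each reaching 50%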;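 further: 0% = median of the neutral control wells and 100% = twice that signal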
HSF1 inhib – HSF1 inhibitors in luciferase reporter cells, primary screen, cell-based, NIH3T3, luminescence. NIH3T3-HGL HSE-luciferase, MG132-induced, luminescence 8 h; active compounds read low. activity change, negative = inhibition, % at 7.5 µM (by protocol). hit rate 0.77% among 300,000. AID 2098, 2009;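 active means more than half of replicate wells show activity change below -50%, luminescence cut by over half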;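 further: luciferase reports HSF-1 transcriptional activity via heat shock element; 0% = median of DMSO wells and -100% = zero luminescence signal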
Hsp70 activator – Hsp70 transcriptional activators, primary screen, cell-based, HeLa, Hsp70 promoter luciferase, luminescence, 10 µM; HeLa Hsp70 promoter luciferase reporter; scaled: vehicle 0, proteasome-inhibitor control 100%; activation, % at 10 µM; hit rate 0.04% among 200,000; AID 1203, 2008;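 active means activation above the mean across all tested compounds plus 3 SD, cutoff set per campaign, cut at about 5.5% in these data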;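 further: 100% = MG132 at 30 µM as the positive control and 0% = DMSO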
L major viab – Leishmania major promastigote growth inhibition, primary screen; hit rate 9% among 200,000; Leishmania major promastigotes, resazurin fluorescence viability; inhibition, % at 10 µM; in the data active means inhibition above about 50%;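 further: promastigotes grown with compound for 44 hours at 28 °C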
Numbers without * were called inactive; ? = inconclusive; nt = not tested or not shown. Shown is part of a subset that was picked to be rich in hits.

SMILES	T cruzi inh	HSF-1 act	HSF1 inhib	Hsp70 activator	L major viab
O=C(Nc1ccc(Cl)c(C(F)(F)F)c1)NC1CC2CCCC(C1)N2C1CC1 (stereo not given)	33	-21	2	0	60*
COc1ccc(/C=C/C(=O)c2cc(Br)ccc2O)cc1OC	0	66*	28	0	29
CCC1=NNc2cccc3c(OC)ccc1c23	31	-10	-8	0	100*
CC(C)c1csc(CN2CCCC(CCC(=O)NCc3ccccc3F)C2)n1 (stereo not given)	51	9	-3	0	-1
O=C(O)c1ccc(COc2ccccc2/C=C2\NC(=O)N(Cc3ccccc3F)C2=O)cc1	-3	-2	-7	0	-3
O=Cc1ccc(OCc2ccc3ccccc3c2)cc1	-16	60*	44	nt	nt
COc1ccc(Cl)cc1NC(=S)N1CC(C)OC(C)C1 (stereo not given)	-9	10	3	nt	nt
Cc1cc(C)nc(SCCC(=O)Nc2ccccc2Cl)n1	-7	1	-8	0	12
O=C(O)C(Cc1ccc(O)cc1)N1C(=O)c2ccccc2C1=O (stereo not given)	-9	9	-4	nt	nt
COc1cc(C2C3=C(CC(C)(C)CC3=O)N(C)C3=C2C(=O)CC(C)(C)C3)cc(Br)c1O	-5	-51	-41	nt	nt
COC(C[C@@H]1O[C@@H]1[C@@H](O)COCc1ccccc1)OC	-10	8	1	nt	nt
C=CCN(CC=C)C(=S)NC(=O)c1ccc(-c2ccccc2)cc1	55*	15	6	0	7
CCC(=O)Nc1ccc(/C=C(\C(C)=O)C(=O)c2ccccc2)cc1	-11	30	11	nt	nt
Cc1nc(N2CCC(C)CC2)c2c(C)c(C(=O)Nc3ccccc3C(F)(F)F)sc2n1	53	46	12	0	51*
CCN1C(=O)[C@H]2[C@@H](c3ccc(C)cc3)N3C(=O)N(c4ccc(C(F)(F)F)cc4)C(=O)[C@@]3(Cc3ccccc3)[C@H]2C1=O	-4	9	6	nt	nt
COc1ccc(N(CC(=O)NCCc2ccc(OC)c(OC)c2)S(=O)(=O)c2ccc(OC)c(OC)c2)cc1	2	-5	-4	nt	nt
COc1ccc(C2=NNC(=Nc3cc(S(=O)(=O)N(C)C)ccc3C)SC2)c(OC)c1	72*	-47	-44	nt	nt
COc1ccccc1/C=C/c1ccc2cccc(O)c2n1	56*	18	-6	nt	nt
COc1ccc(Cn2nnnc2CN(Cc2cc3ccc(C)cc3[nH]c2=O)C2CCCC2)cc1	17	6	4	0	82*
O=C(Nc1nc(COc2ccccc2)cs1)C12CC3CC(CC(C3)C1)C2	?	12	9	0	100*
CC(C)(C)n1nnnc1C(c1cccnc1)N1CCN(c2ccccc2)CC1 (stereo not given)	55*	-10	-1	0	78*
COc1ccccc1C(=O)ON=C1c2ccccc2-c2ccccc21	-8	-16	2	0	51*
Cc1cccc(OCCNc2cc(N3CCOCC3)ccc2[N+](=O)[O-])c1	24	49	37	0	-4
CCc1ccc(NC(=O)CN2C(=O)C(=O)N(Cc3ccccc3)C2=O)cc1	0	9	0	0	0
CCN1CCS/C1=C/C=C/C1=[N+](CC)CCS1	59*	1	-12	0	100*
OCCCn1c(CCNc2nc(-c3ccc(F)cc3)cs2)nc2cc(C(F)(F)F)ccc21	21	17	12	nt	nt
Cc1cc(C)n(-c2ccc(C(=O)OCC(=O)Nc3ccccc3[N+](=O)[O-])cc2)n1	5	-16	5	1	-4
COc1ccc(CC(=O)Nc2ncc([N+](=O)[O-])s2)cc1OC	63*	-1	1	0	16
COc1ccccc1CN1C[C@@H]2C[C@@H](c3ccc4nsnc4c3)N3CCC[C@@]23C1=O	26	5	3	0	67*
CCOc1ccc(NC(=O)CSc2nc(=O)n(CCN3CCOCC3)c3c2CCCC3)cc1	13	1	-7	nt	nt

From PubChem BioAssay
